Data on ten compounds can be found in PMC8898323 (ChemMedChem, 2021).

Data set [1] can be described thus: Metabolic stability in human liver microsomes. The note with it: NADPH. Format: in vitro ADME. In outline: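 Inhibitor pre-incubated at 37 °C with liver microsomal protein of the given species. Reaction started with NADPH, or buffer as control. Proteins precipitated, then parent remaining measured by LC-MS/MS in SRM mode to give t1/2.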
A general note: Microsomes from liver hold many membrane-bound enzymes, among them those of drug oxidation.

In another data set the target is T1, hMGL (Homo sapiens, UniProt Q99685).
T1 sequence (Q99685 1-303): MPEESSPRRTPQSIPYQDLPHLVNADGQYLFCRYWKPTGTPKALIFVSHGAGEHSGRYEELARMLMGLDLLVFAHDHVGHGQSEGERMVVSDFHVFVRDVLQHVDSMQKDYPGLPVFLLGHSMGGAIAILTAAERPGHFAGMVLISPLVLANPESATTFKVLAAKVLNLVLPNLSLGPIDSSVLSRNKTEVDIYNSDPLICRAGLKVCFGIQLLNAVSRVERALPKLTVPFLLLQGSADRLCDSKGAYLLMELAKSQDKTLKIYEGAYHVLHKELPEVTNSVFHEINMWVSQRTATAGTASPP
Nature of the data set: Fluorescence-based hMGL inhibition counterscreen. The settings on record: for hMGL inhibition, result in words: inactive tested at 1uM. The class given is biochemical. (The purpose of a counterscreen is to sort out artefacts and off-target activity.)

Data set [2] deals with rat retina (AMPA excitotoxicity). The note with it: cited from earlier work.
The next data set addresses T2, hFAAH (Homo sapiens, UniProt O00519).
T2 sequence (O00519 1-579): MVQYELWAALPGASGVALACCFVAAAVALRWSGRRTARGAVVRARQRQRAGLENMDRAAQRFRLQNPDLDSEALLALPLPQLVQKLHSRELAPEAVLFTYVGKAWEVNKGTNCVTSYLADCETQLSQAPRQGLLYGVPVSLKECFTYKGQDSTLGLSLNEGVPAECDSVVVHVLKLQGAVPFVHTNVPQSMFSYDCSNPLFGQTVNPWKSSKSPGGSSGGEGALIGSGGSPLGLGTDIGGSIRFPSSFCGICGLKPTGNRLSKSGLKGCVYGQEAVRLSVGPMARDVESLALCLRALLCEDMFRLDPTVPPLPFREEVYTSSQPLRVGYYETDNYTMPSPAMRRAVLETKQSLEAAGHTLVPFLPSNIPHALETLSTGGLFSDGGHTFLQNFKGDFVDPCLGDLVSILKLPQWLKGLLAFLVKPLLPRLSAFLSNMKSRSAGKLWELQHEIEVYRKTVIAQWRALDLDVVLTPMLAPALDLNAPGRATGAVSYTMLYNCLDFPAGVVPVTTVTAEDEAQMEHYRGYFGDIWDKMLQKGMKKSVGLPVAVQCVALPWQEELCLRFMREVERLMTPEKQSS
The experiment in a line: Fluorescence-based hFAAH inhibition counterscreen. The class given is biochemical. The note with it: for hFAAH inhibition, result in words: inactive tested at 1uM.

Data set [3] can be described thus: Cassette pharmacokinetics in brain and plasma, male CD-1 mice. The class given is in vivo, mouse. The note with it: for concentration at 15 min: iv; for concentration at 30 min / concentration at 60 min: po. In outline: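 Male CD-1 mice (25–30 g), cassette dosing: single iv dose of 2 mg/kg and oral dose of 8 mg/kg per compound. Plasma and brain taken 15 min after iv, and 30 and 60 min after oral dosing, n = 3 per time point. Flash-frozen tissue extracted and quantified by LC-MS/MS (SRM) with internal standards.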

In a further data set the target is T3, hABHD6 (Homo sapiens, UniProt Q9BV23).
T3 sequence (Q9BV23 1-337): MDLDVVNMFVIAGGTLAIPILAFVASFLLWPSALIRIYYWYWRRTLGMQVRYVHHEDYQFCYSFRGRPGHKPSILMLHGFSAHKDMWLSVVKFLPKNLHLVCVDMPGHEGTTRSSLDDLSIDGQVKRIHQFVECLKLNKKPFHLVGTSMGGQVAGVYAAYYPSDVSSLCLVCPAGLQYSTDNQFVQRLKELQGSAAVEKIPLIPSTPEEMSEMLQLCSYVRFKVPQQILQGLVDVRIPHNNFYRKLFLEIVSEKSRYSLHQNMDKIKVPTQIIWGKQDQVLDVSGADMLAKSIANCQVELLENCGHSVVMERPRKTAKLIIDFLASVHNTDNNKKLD
Nature of the data set: Fluorescence-based hABHD6 inhibition assay. Format: biochemical. The settings on record: for inhibition at 10 µM: read-out: % inhibition hABHD6; for hABHD6 inhibition, result in words: words in table or text, table footnote c: inactive tested at 1uM; for fold loss in potency for ABHD6: versus the comparator analog named in the text.

For a further data set, the system named is ABHD6. The settings on record: read-out: IC50 ABHD6; activity-based protein profiling (ABPP) assay; ref 22b; cited from earlier work.
The mark [4] stands for this setting: male, CD-1, mouse, brain, 8 mg/kg.
[5] abbreviates: male, CD-1, mouse, plasma, 8 mg/kg.
[6] abbreviates: read-out: IC50 (nM) ± SEM hMGL, triplicate, eight concentrations.

As a reminder, the Kp is tissue or fluid exposure divided by exposure in the circulation. A word on the bioavailability: it is the share of a dose that reaches the circulation, judged against a reference dose that is usually intravenous. A lower bioavailability goes with little systemic uptake. What is called inhibition is the relative decrease from the control value, in per cent. As usually defined, the IC50 is the point on the concentration scale where inhibition reaches its midpoint.

Entries after “also recorded” stand apart in the source; their conditions may differ. Like-named read-outs stand apart in the source and are kept apart here.

On to `O=C(OC(C(F)(F)F)C(F)(F)F)N1Cc2ccc(OCCN3CCOCC3)cc2C1` [22f, 1,1,1,3,3,3-Hexafluoropropan-2-yl 5-(2-morpholinoethoxy)isoindoline-2-carboxylate], for which, in data set [1], the “Microsomes t1/2 min Human” value is recorded as “most stable”. Also, at hMGL, the “hMGL inhibition, result in words” value is “inactive”. Besides, the AMPA-induced glia activation result in data set [2] (rat retina) was “attenuated”. Further, in data set [2] (rats, AMPA excitotoxicity), the retina neuroprotection result is given as “dose-dependent retina neuroprotection”. Further, at hFAAH, the “hFAAH inhibition, result in words” value was “inactive^f”. Also, in data set [3] (comparing brain and plasma levels after iv administration at 15 min), the “brain permeability, result in words” value is on record as “brain permeable”. The compound further yielded a Kp at 15 min in data set [3] (male, CD-1, mouse, brain, intravenous, 2 mg/kg) of 1.2. For the same compound, the concentration at 15 min in data set [3] (male, CD-1, mouse, brain, 2 mg/kg) turned out to be 735 ± 56 ng/g; in data set [3] (male, CD-1, mouse, plasma, 2 mg/kg) it was 633 ± 46 ng/mL. For the same compound, the concentration at 30 min in data set [3] (setting [4]) is 248 ± 89 ng/g; in data set [3] (setting [5]), 180 ± 72 ng/mL. The concentration at 60 min was determined as 227 ± 95 ng/g in data set [3] (setting [4]) and 140 ± 31 ng/mL in data set [3] (setting [5]). Also, in data set [3] (male, CD-1, mouse, plasma, oral, 8 mg/kg), the bioavailability is 28%.

As for `O=C(O[C@H](CO)C(F)(F)F)N1CCc2c(Br)cccc2C1` [14j, (R)-1,1,1-trifluoro-3-hydroxypropan-2-yl 5-bromo-3,4-dihydroisoquinoline-2(1H)-carboxylate], at hABHD6, the inhibition at 10 µM amounted to 35% and the “hABHD6 inhibition, result in words” value was “practically inactive”. Further, the “hMGL inhibition, result in words” value at hMGL is “inactive”. Further, at hFAAH, the “hFAAH inhibition, result in words” value was “inactive”.

Consider `CC1(C)C2C(=O)N(OC(=O)N3CCc4c(Br)cccc4C3)C(=O)C21` (centres unmarked) [25b, 6,6-Dimethyl-2,4-dioxo-3-azabicyclo[3.1.0]hexan-3-yl 5-bromo-3,4-dihydro isoquinoline-2(1H)-carboxylate], for which the “fold loss in potency for ABHD6” value on hABHD6 is on record as 2 fold. Besides, the “hMGL inhibition, result in words” value at hMGL is “inactive”. For the same compound, the “hFAAH inhibition, result in words” value at hFAAH was “inactive”.

Turning to `CN(C1CN(C(=O)OC(C(F)(F)F)C(F)(F)F)C1)C(c1ccc(F)cc1)c1ccc(F)cc1` [9d, 1,1,1,3,3,3-Hexafluoropropan-2-yl 3-((bis(4-fluorophenyl)methyl) (methyl)amino) azetidine-1-carboxylate], the IC50 at hMGL (setting [6]) came to 83.5 ± 1.8 nM. The “hFAAH inhibition, result in words” value on hFAAH is “inactive”.

For `O=C(OC(C(F)(F)F)C(F)(F)F)N1Cc2ccc(OCCN3CCCCC3)cc2C1` [22j, 1,1,1,3,3,3-Hexafluoropropan-2-yl 5-(2-(piperidin-1-yl)ethoxy)isoindoline-2-carboxylate], on hMGL, the “hMGL inhibition, result in words” value is “inactive”. The inhibition at 1 µM on hFAAH (read-out: % inhibition hFAAH) was determined as 71%.

Regarding `O=C(OC(C(F)(F)F)C(F)(F)F)N1CC(OC(c2ccc(F)cc2)c2ccc(F)cc2)C1` [6b, 1,1,1,3,3,3-Hexafluoropropan-2-yl 3-(bis(4-fluorophenyl)methoxy)azetidine-1-carboxylate], the “fold loss in potency for ABHD6” value on hABHD6 is listed as “about 2 fold”. In addition, inhibition on hMGL was half-maximal at 6.4 ± 1.5 nM (IC50). Moreover, at hFAAH, the “hFAAH inhibition, result in words” value was “inactive”.

For `N#Cc1cccc(OC(=O)N2CC(OC(c3ccc(F)cc3)c3ccc(F)cc3)C2)c1` [5a, 3-Cyanophenyl 3-(bis(4-fluorophenyl)methoxy)azetidine-1-carboxylate], the “fold loss in potency for ABHD6” value at hABHD6 was “about 2 fold”. The compound also registered an IC50 against hMGL of 66.1 ± 2.4 nM. In addition, the inhibition at 0.1 µM at hFAAH (read-out: % inhibition hFAAH) was 33%.

Consider `O=C(OC(C(F)(F)F)C(F)(F)F)N1CC(C(c2ccccc2)c2ccccc2)C1` [10d, 1,1,1,3,3,3-Hexafluoropropan-2-yl 3-benzhydrylazetidine-1-carboxylate], for which, at hABHD6, the inhibition at 10 µM was 37% and the “hABHD6 inhibition, result in words” value is “practically inactive”. Further, at hMGL (setting [6]), the IC50 was 348 ± 7.5 nM. For the same compound, the “hFAAH inhibition, result in words” value on hFAAH is “inactive”.

For `O=C(OC(C(F)(F)F)C(F)(F)F)N1CCc2ccccc2C1` [14a, 1,1,1,3,3,3-Hexafluoropropan-2-yl 3,4-dihydroisoquinoline-2(1H)-carboxylate], the “hMGL inhibition, result in words” value at hMGL is “lacked activity; also recorded: inactive”. Besides, on hFAAH, the “hFAAH inhibition, result in words” value was “lacked activity; also recorded: inactive^c”.

With `CN(Cc1cccc(-c2ccncc2)c1)C(=O)Oc1ccc(-c2ccc(C(N)=O)cc2)cc1` [WWL70], the IC50 in the data set on ABHD6 is […].
